Like-named read-outs stand apart in the source and are kept apart here.
Assays:
NIH/3T3 cells = assay: Viability; format: cell-based
[1] = tested on: protein synthesis in DLBCL cells; assay: O-propargyl puromycin; format: cell-based; conditions: concentrations relative to LD50, 4, 16 or 24 hours
Procedure, shortened: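 DLBCL cells treated 4, 16 or 24 h with test compound, silvestrol or carboplatin, at concentrations scaled to each agent's LD50. Cells pulsed with O-propargyl puromycin, washed twice in PBS and click-labelled with Alexa-488 azide. Flow cytometry gave mean fluorescence on live-gated cells, normalised to DMSO. Mean ± SEM, n=3; unpaired two-tailed t-tests with Benjamini–Krieger–Yekutieli correction.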

SNU-398 [2] = assay: Viability assay in SNU-398 cells; format: cell-based; conditions: for type of effect on SNU-398 cells: 72-hour treatment; for LD50: SNU-398, 72-hour treatment
SNU-398 [3] = assay: Western blot in SNU-398 cells; format: cell-based; conditions: 16 hours; for activity against mTORC1 targets (phosphorylation of S6 and 4EBP1): 200 nM rapamycin, 100 nM silvestrol, 1 μM elatol
[4] = tested on: eIF2α-S51 A/A and S/S MEFs; assay: Viability; format: cell-based, Murine; conditions: Mus musculus, 72 h
[5] = tested on: 97 oncogenic and related kinases; assay: Commercial kinome screen; format: binding
DDX39A = DDX39A (Homo sapiens, UniProt O00148); assay: Malachite green ATP hydrolysis counter-screen, DDX39A; format: biochemical
Chain of DDX39A (O00148 whole entry, species assumed): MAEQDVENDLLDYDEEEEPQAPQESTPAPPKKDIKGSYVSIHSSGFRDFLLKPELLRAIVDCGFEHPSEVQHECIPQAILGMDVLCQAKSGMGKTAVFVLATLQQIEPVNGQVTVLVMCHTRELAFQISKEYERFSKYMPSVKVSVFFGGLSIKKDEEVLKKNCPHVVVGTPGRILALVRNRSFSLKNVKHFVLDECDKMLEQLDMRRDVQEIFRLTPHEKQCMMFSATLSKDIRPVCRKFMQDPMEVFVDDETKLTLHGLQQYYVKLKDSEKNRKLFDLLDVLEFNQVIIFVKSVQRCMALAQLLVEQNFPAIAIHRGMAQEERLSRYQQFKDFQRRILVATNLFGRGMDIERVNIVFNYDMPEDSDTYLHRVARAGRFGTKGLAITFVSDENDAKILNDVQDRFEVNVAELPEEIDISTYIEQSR

[6] = target: bacterial chaperonin GroEL (Escherichia coli, UniProt P0A6F5); assay: Malachite green ATP hydrolysis counter-screen, GroEL; format: biochemical
Chain of bacterial chaperonin GroEL (P0A6F5 whole entry): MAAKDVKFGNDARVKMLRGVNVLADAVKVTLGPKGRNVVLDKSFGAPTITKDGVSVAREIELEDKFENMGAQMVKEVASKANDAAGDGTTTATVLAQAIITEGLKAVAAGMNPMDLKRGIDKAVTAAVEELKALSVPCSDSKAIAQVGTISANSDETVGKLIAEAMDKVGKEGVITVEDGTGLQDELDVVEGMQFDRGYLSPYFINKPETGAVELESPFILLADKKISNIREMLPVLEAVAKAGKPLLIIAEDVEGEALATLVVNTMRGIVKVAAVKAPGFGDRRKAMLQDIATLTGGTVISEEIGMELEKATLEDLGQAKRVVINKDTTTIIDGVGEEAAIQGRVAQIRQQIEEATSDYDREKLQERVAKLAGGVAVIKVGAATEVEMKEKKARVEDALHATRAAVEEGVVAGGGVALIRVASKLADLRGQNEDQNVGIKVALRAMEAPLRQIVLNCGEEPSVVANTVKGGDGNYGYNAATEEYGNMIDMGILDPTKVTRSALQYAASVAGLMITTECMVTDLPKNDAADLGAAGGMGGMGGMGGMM

[7] = tested on: Non-Hodgkin Lymphoma cell lines; assay: Viability assay; format: cell-based; conditions: for activity against non-Hodgkin lymphoma (NHL) cell lines (LD50): initial screen hits, DLBCL cell lines, Fig. 1A
OCI-Ly3 xenograft = assay: OCI-Ly3 xenograft; format: in vivo
Procedure, shortened: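 Female SCID mice, 8–10 weeks old. 10 × 10^6 OCI-Ly3 cells, washed in ice-cold PBS and mixed 1:1 with matrigel, implanted s.c. in the flank. Tumors dissected at 500 mm3, dissociated, and 1 × 10^6 serially transplanted cells implanted s.c. At ≥50 mm3, mice pair-matched to vehicle or 40 mg/kg i.p. twice weekly. Weight and tumor volume monitored twice weekly; n=8; two-way ANOVA.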

human chaperone HSP70 = human chaperone HSP70 (Homo sapiens, UniProt P0DMV8); assay: Malachite green ATP hydrolysis counter-screen, HSP70; format: biochemical
Chain of human chaperone HSP70 (P0DMV8 whole entry): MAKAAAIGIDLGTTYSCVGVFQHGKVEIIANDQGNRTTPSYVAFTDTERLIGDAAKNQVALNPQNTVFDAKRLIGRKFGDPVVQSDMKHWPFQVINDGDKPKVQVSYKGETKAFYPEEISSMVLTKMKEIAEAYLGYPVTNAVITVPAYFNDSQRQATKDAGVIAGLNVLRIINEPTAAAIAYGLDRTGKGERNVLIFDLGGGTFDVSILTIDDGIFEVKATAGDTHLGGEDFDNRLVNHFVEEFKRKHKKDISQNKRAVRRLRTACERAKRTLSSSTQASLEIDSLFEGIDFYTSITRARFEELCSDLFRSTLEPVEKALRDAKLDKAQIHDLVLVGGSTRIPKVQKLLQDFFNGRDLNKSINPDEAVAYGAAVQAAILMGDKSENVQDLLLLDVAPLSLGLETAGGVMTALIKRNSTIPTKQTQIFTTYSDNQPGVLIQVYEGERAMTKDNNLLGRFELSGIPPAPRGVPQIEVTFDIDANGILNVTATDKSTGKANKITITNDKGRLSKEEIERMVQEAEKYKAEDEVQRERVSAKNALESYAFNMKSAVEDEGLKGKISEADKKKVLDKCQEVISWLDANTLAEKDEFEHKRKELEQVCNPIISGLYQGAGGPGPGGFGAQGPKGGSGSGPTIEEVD

eIF4A1 [8] = target: T1, eIF4A1 (Homo sapiens, UniProt P60842); assay: Isothermal titration calorimetry; format: binding
T1 sequence (P60842 whole entry): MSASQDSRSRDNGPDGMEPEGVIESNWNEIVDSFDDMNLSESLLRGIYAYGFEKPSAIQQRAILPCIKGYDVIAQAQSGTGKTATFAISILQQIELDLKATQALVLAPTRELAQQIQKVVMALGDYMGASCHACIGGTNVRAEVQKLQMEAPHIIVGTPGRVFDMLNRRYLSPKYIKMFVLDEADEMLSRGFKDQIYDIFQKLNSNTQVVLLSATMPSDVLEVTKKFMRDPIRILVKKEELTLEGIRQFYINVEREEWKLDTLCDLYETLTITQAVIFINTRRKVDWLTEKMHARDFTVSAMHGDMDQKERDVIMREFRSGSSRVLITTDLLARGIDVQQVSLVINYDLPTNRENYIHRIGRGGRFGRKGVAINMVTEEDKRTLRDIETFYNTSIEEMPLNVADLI
Procedure, shortened: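 eIF4A dialysed 12 h against 20 mM MES-KOH pH 6.0, 10 mM potassium acetate, 2.5 mM MgCl2, 1% glycerol, 1 mM DTT. Protein was matched to 2% DMSO, degassed and placed in the cell. 12–20 injections of 0.2 mM test compound in the same buffer, every 200 s over 3000 s. Peaks integrated to 75 s post-injection and fit to an independent binding model. Replicates run at 25 and 10 µM eIF4A.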

[9] = tested on: Harvard/Wellcome cancer cell line collection; assay: Growth inhibition screen, Harvard/Wellcome cell line collection; format: cell-based; conditions: 344/924 cell lines
DDX3 = DDX3 (Homo sapiens, UniProt O00571); assay: Malachite green ATP hydrolysis counter-screen, DDX3; format: biochemical
Chain of DDX3 (O00571 whole entry, species assumed): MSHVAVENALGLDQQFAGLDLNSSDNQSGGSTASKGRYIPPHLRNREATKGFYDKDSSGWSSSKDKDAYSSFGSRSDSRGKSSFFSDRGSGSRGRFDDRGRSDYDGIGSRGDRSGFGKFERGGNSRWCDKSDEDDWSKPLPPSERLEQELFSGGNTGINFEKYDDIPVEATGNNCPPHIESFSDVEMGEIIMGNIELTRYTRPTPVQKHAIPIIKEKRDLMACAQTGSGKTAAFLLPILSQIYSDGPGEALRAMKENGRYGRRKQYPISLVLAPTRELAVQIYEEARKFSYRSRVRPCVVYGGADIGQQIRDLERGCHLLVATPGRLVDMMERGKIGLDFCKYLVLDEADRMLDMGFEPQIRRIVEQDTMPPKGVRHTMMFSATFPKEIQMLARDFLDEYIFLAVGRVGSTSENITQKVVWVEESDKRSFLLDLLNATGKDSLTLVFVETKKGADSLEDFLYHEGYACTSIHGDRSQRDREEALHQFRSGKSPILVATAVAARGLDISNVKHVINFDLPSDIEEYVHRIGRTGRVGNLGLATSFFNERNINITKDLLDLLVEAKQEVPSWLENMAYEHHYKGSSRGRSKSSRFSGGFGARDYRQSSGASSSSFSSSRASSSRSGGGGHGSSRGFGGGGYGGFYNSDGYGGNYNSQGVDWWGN

DDX17 = DDX17 (Homo sapiens, UniProt Q92841); assay: Malachite green ATP hydrolysis counter-screen, DDX17; format: biochemical
Chain of DDX17 (Q92841 whole entry, species assumed): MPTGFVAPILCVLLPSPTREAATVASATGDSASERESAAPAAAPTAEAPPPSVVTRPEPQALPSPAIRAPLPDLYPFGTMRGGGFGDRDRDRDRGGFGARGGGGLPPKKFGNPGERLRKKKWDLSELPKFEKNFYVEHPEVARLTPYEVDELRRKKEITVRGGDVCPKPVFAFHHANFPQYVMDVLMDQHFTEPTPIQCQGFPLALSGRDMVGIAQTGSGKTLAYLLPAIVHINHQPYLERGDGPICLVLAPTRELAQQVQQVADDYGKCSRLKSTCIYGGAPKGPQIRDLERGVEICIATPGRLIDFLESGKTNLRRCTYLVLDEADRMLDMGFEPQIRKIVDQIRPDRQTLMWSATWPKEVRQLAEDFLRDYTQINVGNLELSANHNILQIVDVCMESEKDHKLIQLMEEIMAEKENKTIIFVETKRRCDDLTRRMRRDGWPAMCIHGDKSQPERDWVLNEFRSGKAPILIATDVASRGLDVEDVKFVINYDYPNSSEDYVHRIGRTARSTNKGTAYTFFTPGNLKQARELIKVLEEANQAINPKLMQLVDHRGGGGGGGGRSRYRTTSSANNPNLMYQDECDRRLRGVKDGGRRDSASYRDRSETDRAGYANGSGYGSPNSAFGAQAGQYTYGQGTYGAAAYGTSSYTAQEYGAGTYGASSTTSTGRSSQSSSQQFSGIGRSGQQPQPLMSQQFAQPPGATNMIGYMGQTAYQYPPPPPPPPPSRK

HEK-293 cells = assay: Dual-luciferase reporter assay; format: cell-based; conditions: eight-hour treatment
Procedure, shortened: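 HEK-293 cells (7 × 10^5) transfected with 400 ng of a dual-luciferase plasmid using Lipofectamine 3000. Treated 36 h after transfection for 8 h, then lysed with a dual-luciferase kit and read in triplicate. Luciferase units normalized to DMSO-treated cells; mean ± SEM, n=3.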

[10] = tested on: engrafted B16 murine melanoma cells; conditions: 10 mg/kg daily i.p. or p.o.; cited from earlier work
[11] = tested on: normal human peripheral-blood mononuclear cells; assay: Potency against normal peripheral-blood mononuclear cells; format: cell-based; conditions: Fig. S1B
SU-DHL-6 flank tumors = assay: SU-DHL-6 xenograft; format: in vivo
Procedure, shortened: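 Female SCID mice, 8–10 weeks old. 2 × 10^6 SU-DHL-6 cells, washed in ice-cold PBS and mixed 1:1 with matrigel, injected s.c. into the right flank. At 60 mm3, mice pair-matched to vehicle (sterile water, 5.2% tween-80, 5.2% PEG-400) or 20 mg/kg test compound i.p. daily for 5 days. Weight and tumor volume measured twice weekly; mean ± SEM, n=8.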

DLBCL cell lines [12] = assay: Apoptosis assay; format: cell-based
Procedure, shortened: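 Flow-cytometric cell death: DLBCL cell lines treated as indicated for 24 h, alone or combined with the PERK inhibitor GSK2606414 or with 200 nM ISRIB. Cells washed once in ice-cold PBS, then co-stained with PE-Annexin V and 7-aminoactinomycin D. Mean ± SEM, n=3 biological replicates; unpaired two-tailed t-tests.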

[13] = Single-dose maximum tolerated dose study; format: in vivo; conditions: for tolerability, single dose: five female CD-1 mice
[14] = tested on: primary chronic lymphocytic leukemia (CLL) cells; assay: OPP labeling in primary CLL patient cells; format: cell-based
eIF4A1-K238E = eIF4A1-K238E (Homo sapiens, UniProt P60842, K238E); assay: Malachite green ATP hydrolysis assay, eIF4A1-K238E mutant; format: biochemical
Chain of eIF4A1-K238E (P60842 whole entry K238E): as the sequence (P60842 whole entry) above, with K238E counted along it
Procedure, shortened: (§1)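 Malachite green ATPase run at 37 °C for 1 h. eIF4A1 wild-type, K82R (500 nM) or K238E (500 nM) in 20 mM MES-NaOH pH 6.0, 100 mM potassium acetate, 2.5 mM MgCl2, 1% glycerol, 1 mM DTT. ATP gradient 0–2 mM. Aliquot mixed with 9.3 µM malachite green, 53 mM ammonium molybdate, 1 M HCl, 0.04% Tween 20. Mean ± SEM, n=3.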

OCI-Ly3 = assay: Protein; format: cell-based; conditions: OCI-Ly3, Fig. S3D
[15] = Tolerability in non-tumor bearing SCID mice; format: in vivo; conditions: for tolerability: non-tumor bearing SCID mice
Procedure, shortened: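 Non-tumor-bearing female SCID mice, 8–10 weeks old, dosed i.p. daily for 5 days at 10, 20 or 30 mg/kg and monitored for weight and activity. Complete blood counts (white blood cells, hemoglobin, platelets) measured on a Hemavet950. For 20 mg/kg: mean ± SEM, n=17 vehicle and 7 treated.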

Atf4−/− and WT MEFs = assay: Viability; format: cell-based, Murine; conditions: Mus musculus, 72 h, read-out: IC50, viability, Atf4−/− MEFs, 72 hour
eIF4A1-K82R = eIF4A1-K82R (Homo sapiens, UniProt P60842, K82R); assay: Malachite green ATP hydrolysis assay, eIF4A1-K82R mutant; format: biochemical
Chain of eIF4A1-K82R (P60842 whole entry K82R): as the sequence (P60842 whole entry) above, with K82R counted along it
Procedure, shortened: as §1

OCI-Ly3 cells = assay: Polysome profiling; format: cell-based; conditions: OCI-Ly3, 2 μM elatol
DLBCL cell lines [16] = assay: Proliferation assay; format: cell-based; conditions: three DLBCL cell lines, single elatol treatment
Procedure, shortened: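 Three DLBCL lines seeded on day 0 and given a single dose of DMSO vehicle or test compound at indicated concentrations. Viable cells counted daily by trypan blue exclusion. Mean ± SEM, n=3.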

eIF4A1 [17] = target: T1, eIF4A1; assay: Malachite green ATP hydrolysis assay, wildtype eIF4A1; format: biochemical
Procedure, shortened: as §1

eIF4A1 helicase activity = eIF4A1 helicase activity (Homo sapiens, UniProt P60842); assay: Fluorescence-based helicase assay; format: biochemical; conditions: cell-free, RNA unwinding de-quenching
Chain of eIF4A1 helicase activity (P60842 whole entry): as the sequence (P60842 whole entry) above

p97 = p97 (Homo sapiens, UniProt P55072); assay: Malachite green ATP hydrolysis counter-screen, p97; format: biochemical
Chain of p97 (P55072 whole entry): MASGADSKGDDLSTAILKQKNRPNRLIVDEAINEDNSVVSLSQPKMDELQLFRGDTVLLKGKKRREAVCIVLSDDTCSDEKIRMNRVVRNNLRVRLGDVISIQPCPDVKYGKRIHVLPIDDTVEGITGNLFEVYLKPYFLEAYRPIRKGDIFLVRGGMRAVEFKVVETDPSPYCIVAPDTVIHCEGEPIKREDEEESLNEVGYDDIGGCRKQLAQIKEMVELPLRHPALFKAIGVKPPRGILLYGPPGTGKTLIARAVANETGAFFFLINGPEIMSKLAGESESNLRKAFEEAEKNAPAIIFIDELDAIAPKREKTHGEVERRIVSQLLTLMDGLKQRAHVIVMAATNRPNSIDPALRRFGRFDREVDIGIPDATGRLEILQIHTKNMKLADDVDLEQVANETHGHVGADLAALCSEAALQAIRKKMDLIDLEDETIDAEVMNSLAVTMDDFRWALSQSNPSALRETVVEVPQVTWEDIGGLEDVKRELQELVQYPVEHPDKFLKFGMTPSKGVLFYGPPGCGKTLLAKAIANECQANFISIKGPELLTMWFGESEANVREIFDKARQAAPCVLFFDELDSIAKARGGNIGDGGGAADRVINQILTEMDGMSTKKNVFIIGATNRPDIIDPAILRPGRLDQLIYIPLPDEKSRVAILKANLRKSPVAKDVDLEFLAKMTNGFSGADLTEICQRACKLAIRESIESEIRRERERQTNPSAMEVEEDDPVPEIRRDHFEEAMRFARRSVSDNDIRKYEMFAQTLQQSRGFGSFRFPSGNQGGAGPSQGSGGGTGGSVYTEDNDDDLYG

SMILES: COC(=O)[C@H]1[C@@H](O)[C@@]2(O)c3c(OC)cc(O[C@@H]4O[C@@H]([C@H](O)CO)CO[C@H]4OC)cc3O[C@@]2(c2ccc(OC)cc2)[C@@H]1c1ccccc1 [silvestrol]
- increased potency of silvestrol relative to elatol (NIH/3T3 cells; 3T3 fibroblasts, Fig. 5F): > 500 x
- protein synthesis measured by incorporation of OPP [1]: global decline of protein synthesis
- type of effect on SNU-398 cells (SNU-398 [2]): highly cytotoxic
- LD50 (SNU-398 [2]): 41 nM
- activity against mTORC1 targets (phosphorylation of S6 and 4EBP1) (SNU-398 [3]): no activity

SMILES: C=C1C[C@H](O)[C@H](Br)C(C)(C)[C@@]12CCC(C)=C(Cl)C2 [elatol]
- IC50 ([4]; read-out: IC50, viability, eIF2α-S51 A/A MEFs, 72 hour): 1030 nM
- IC50 ([4]; read-out: IC50, viability, eIF2α-S51 S/S MEFs, 72 hour): 1400 nM
- activity against 97 oncogenic and related kinases [5]: no activity
- activity against ATP hydrolysis by DDX39A (DDX39A): no activity
- activity against ATP hydrolysis by GroEL [6]: no activity
- toxic concentration in the preliminary screen of cancer cell lines ([7]; preliminary screen): less than 1 μM
- fold less potent than silvestrol ([7]; sensitive tumor cells in vitro): 5–10 fold
- tolerability in tumor-bearing mice (OCI-Ly3 xenograft; 40 mg/kg i.p. twice per week): well-tolerated
- tumor growth compared to vehicle-treated controls (OCI-Ly3 xenograft; 40 mg/kg i.p. twice per week, p=0.0117): significant reduction of tumor growth
- tolerability in tumor-bearing mice (OCI-Ly3 xenograft; single dose at 65 mg/kg, OCI-Ly3 engrafted SCID mice): morbidity and weight loss
- activity against ATP hydrolysis by HSP70 (human chaperone HSP70): no activity
- Kd (eIF4A1 [8]): 1980 ± 310 nM
- share of cell lines having IC50 < 1μM [9]: 37%
- activity against ATP hydrolysis by DDX3 (DDX3): no activity
- activity against ATP hydrolysis by DDX17 (DDX17): no activity
- cap-dependent versus IRES driven luciferase expression (HEK-293 cells): down-regulated cap-dependent protein translation more strongly than cap-independent IRES driven expression
- protein synthesis measured by incorporation of OPP [1]: global decline of protein synthesis
- type of effect on SNU-398 cells (SNU-398 [2]): highly cytotoxic
- LD50 (SNU-398 [2]): 219 nM
- antitumor activity [10]: antitumor activity
- potency against normal PBMC relative to tumor lines [11]: less potent
- activity against mTORC1 targets (phosphorylation of S6 and 4EBP1) (SNU-398 [3]): no activity
- ATF4 expression (SNU-398 [3]; SNU-398, 1 μM elatol): induced expression of the transcription factor ATF4
- time tumor growth was halted from the start of treatment (SU-DHL-6 flank tumors; 20 mg/kg i.p. daily for 5 days, one cycle): 12 days
- tolerability in tumor-bearing mice (SU-DHL-6 flank tumors; 20 mg/kg i.p. daily, first five-day cycle): weight loss and overt signs of toxicity
- effect of ISRIB on elatol's toxicity (DLBCL cell lines [12]; OCI-Ly3 cells, combination with 200 nM ISRIB): no effect
- effect of PERK inhibitor GSK2606414 on elatol's potency (DLBCL cell lines [12]; annexin V staining, 24 hours, combination with PERKi): no significant reversal
- apoptosis (DLBCL cell lines [12]; by 24 hours, most sensitive DLBCL line): greater than 50%
- tolerability, single dose ([13]; 50 mg/kg single i.p. dose): tolerated 50 mg/kg without issue
- tolerability, single dose ([13]; 65 mg/kg single i.p. dose): tolerated 65 mg/kg without issue
- mice dying or moribund requiring sacrifice ([13]; 80 mg/kg single i.p. dose, within five days): 3/5
- mortality, single dose ([13]; 100 mg/kg single i.p. dose, within five days): all five animals in group 2 died
- tolerated dose relative to silvestrol ([13]; CD-1, SCID, mouse, in vivo, 14 days): ~ 100 x
- protein translation measured by OPP labeling ([14]; primary CLL cells stimulated with anti IgM): significantly reduced protein translation
- OPP labeling ([14]; unstimulated primary CLL cells, or non-malignant T-cells): did not significantly inhibit OPP labeling
- IC50 (eIF4A1-K238E): 34200 ± 12800 nM
- concentration at which mRNA reductions become significant (OCI-Ly3): 500 to 1000 nM
- concentration at which protein-expression changes begin (OCI-Ly3): 100 nM
- tolerability ([15]; 10 mg/kg daily x 5 days i.p.): neither 10 mg/kg nor 20 mg/kg resulted in signs of toxicity
- Day 5 complete blood counts versus vehicle ([15]; 20 mg/kg daily for 5 days): no differences
- tolerability ([15]; 20 mg/kg daily x 5 days i.p.): neither 10 mg/kg nor 20 mg/kg resulted in signs of toxicity
- tolerability ([15]; 30 mg/kg daily i.p., stopped after three days): weight loss and reduced animal activity
- IC50 (Atf4−/− and WT MEFs): 2780 nM
- IC50 (eIF4A1-K82R): 85500 ± 31800 nM
- polysome translation (OCI-Ly3 cells; 16 hours): complete elimination of polysome translation
- polysome translation (OCI-Ly3 cells; two-hour treatment): moderately reduced polysome translation
- effect on proliferation (DLBCL cell lines [16]): completely halted proliferation
- IC50 (eIF4A1 [17]): 16400 nM
- effect on eIF4A1 helicase activity (eIF4A1 helicase activity): inhibition
- activity against ATP hydrolysis by p97 (p97): no activity

SMILES: C=C1CC[C@@](C)(c2cc(Br)c(C)cc2O)[C@H]1C [allolaurinterol, reference compound]
- activity against non-Hodgkin lymphoma (NHL) cell lines (LD50) [7]: > 10 µM

SMILES: CC(C)=C[C@@H]1C[C@H](C)c2c(O)cc(C)c3c2C1=C(C)C(=O)C3=O [elisabatin A, reference compound]
- activity against non-Hodgkin lymphoma (NHL) cell lines (LD50) [7]: > 10 µM

SMILES: N.N.O=C([O-])C1(C(=O)[O-])CCC1.[Pt+2] [carboplatin]
- change in drug sensitivity on eIF4A1 knockdown (NIH/3T3 cells; NIH-3T3 shRLuc vs sh4A1): no change in drug sensitivity
- protein synthesis measured by incorporation of OPP [1]: no significant decline

SMILES: CO[C@H]1C[C@@H]2CC[C@@H](C)[C@@](O)(O2)C(=O)C(=O)N2CCCC[C@H]2C(=O)O[C@H]([C@H](C)C[C@@H]2CC[C@@H](O)[C@H](OC)C2)CC(=O)[C@H](C)/C=C(\C)[C@@H](O)[C@@H](OC)C(=O)[C@H](C)C[C@H](C)/C=C/C=C/C=C/1C [rapamycin, reference compound]
- type of effect on SNU-398 cells (SNU-398 [2]): cytostatic
- activity against mTORC1 targets (phosphorylation of S6 and 4EBP1) (SNU-398 [3]): potently inhibits phosphorylation

Reference: publication PMC6500731 (Clinical cancer research : an official journal of the …, 2018)
